Assay results of several laboratories.
Target: Mitogen-activated protein kinase 15 (MAPK15, Homo sapiens, UniProt Q8TD08)
Sequence (Q8TD08 1-544, as in one of the studies): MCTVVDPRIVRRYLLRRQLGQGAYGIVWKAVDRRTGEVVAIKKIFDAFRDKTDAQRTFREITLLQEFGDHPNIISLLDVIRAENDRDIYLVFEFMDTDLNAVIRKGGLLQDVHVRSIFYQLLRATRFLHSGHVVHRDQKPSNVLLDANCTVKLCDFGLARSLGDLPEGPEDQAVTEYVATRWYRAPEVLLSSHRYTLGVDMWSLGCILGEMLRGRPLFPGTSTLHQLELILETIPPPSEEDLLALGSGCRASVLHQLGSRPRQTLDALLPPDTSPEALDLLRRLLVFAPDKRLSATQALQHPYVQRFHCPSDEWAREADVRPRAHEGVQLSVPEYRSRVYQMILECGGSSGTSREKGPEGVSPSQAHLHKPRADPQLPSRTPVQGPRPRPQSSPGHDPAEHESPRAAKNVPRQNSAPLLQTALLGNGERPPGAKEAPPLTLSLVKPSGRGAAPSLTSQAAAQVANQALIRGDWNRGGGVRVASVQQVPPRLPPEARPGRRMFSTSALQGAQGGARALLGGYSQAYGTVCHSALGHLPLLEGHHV

| Compound | assay | conditions | remaining binding |
| --- | --- | --- | --- |
| CCN1CCN(Cc2ccc(C(=O)Nc3ccc(C)c(Oc4ccc5c(c4)CC(=O)N5)c3)cc2C(F)(F)F)CC1 | binding, competition with immobilised ligand | 1 µM | 100% |
| O=C(c1ccc(Nc2ncc(Cl)c(-c3cc4ccccc4s3)n2)cc1)N1CCC(N2CCCC2)CC1 | binding, competition with immobilised ligand | 1 µM | 5.4% |
| Cc1cnn2ncc(-c3ccnc(N(C)C)n3)c2c1 | binding | 1 µM | 83% |
| O=C(O)c1cc(-c2ccc(C3CCNCC3)cc2)c2ccc(-c3ccc(C(F)(F)F)cc3)cc2c1 | cell-free assay, competition with immobilised ligand | 1 µM | 100% |
| F[C@@H]1CCN(c2nccc(-c3cnn4ncccc34)n2)C1 | binding | 1 µM | 66% |
| C=CC(=O)N1CCC(C(=O)NCC(=O)N2CCN(c3nc(-c4cnc(N)nc4C(F)F)nc(N4CCOCC4)n3)CC2)CC1 | binding, competition with immobilised ligand | 1 µM | 97% |
| COc1ccc2cc(OCC3(C(=O)O)CN(C(=O)c4ccc(F)cc4)C3)ccc2c1 | cell-free assay, competition with immobilised ligand | 1 µM | 74% |
| O=C(Nc1c[nH]nc1C(=O)NC1CCNCC1)c1cc(F)cc(F)c1 | binding, competition with immobilised ligand | 1 µM | 75% |
| c1cnn2ncc(-c3ccnc(N4CCC45COC5)n3)c2c1 | binding | 1 µM | 71% |
| COc1cnc(Nc2cccc(S(N)(=O)=O)c2)nc1N1CCN(c2ccccc2)CC1 | binding, competition with immobilised ligand | 1 µM | 100% |
| C[C@H]1CCN(c2nccc(-c3cnn4ncccc34)n2)C1 | binding | 1 µM | 74% |
| Cc1cnc(Nc2ccc(C(=O)N3CCC(N4CCCC4)CC3)cc2)nc1-c1cc2ccccc2s1 | binding, competition with immobilised ligand | 1 µM | 33% |
| CCS(=O)(=O)c1cc2cc(C[C@](O)(CC(C)(C)c3ccc(F)cc3C(N)=O)C(F)(F)F)[nH]c2cn1 | cell-free assay, competition with immobilised ligand | 1 µM | 100% |
| N[C@@H]1CCN(c2nccc(-c3cnn4ncccc34)n2)C1 | binding | 1 µM | 97% |
| C[C@H](NC(=O)c1cnc2n1[C@](C)(Cc1ccc(C#N)cc1)C(=O)N2c1cc(Cl)c(F)c(Cl)c1)C(=O)NC1(c2ccccn2)CC1 | cell-free assay, competition with immobilised ligand | 1 µM | 100% |
| C[C@@H](c1ccc(-n2cnc3c(N)ncnc32)cc1)N1CCc2nn(C)c(Cc3ccccc3)c2C1=O | binding, competition with immobilised ligand | 0.1 µM | 88% |
| CCCCN(CCCC)C(=O)CN1C[C@H](c2cc(OC)c3c(c2)OCO3)[C@@H](C(=O)O)[C@@H]1CC(C)(C)CCC | cell-free assay, competition with immobilised ligand | 1 µM | 100% |
| O=C(NCCCN1CCOCC1)c1ccc(Nc2ncc(Cl)c(-c3ccc(Cl)s3)n2)cc1 | binding, competition with immobilised ligand | 1 µM | 1.2% |
| C[C@H](c1ccc(F)cc1)N(Cc1cccc(C(=O)O)c1)C(=O)c1cnc2ccccc2c1 | cell-free assay, competition with immobilised ligand | 1 µM | 93% |
| CN(C)c1nccc(-c2cnn3ncccc23)n1 | binding | 1 µM | 51% |
| CS(=O)(=O)N1CCCC(NC(=O)[C@H](CCC2CCCCC2)NC(=O)c2ccc(CNC(=O)c3cnc4ccccn34)cc2)C1 (stereo partly shown) | cell-free assay, competition with immobilised ligand | 0.1 µM | 100% |
| COc1ncc2cc3ccccc3nc2c1C#N | cell-free assay, competition with immobilised ligand | 5 µM | 91% |
